Columns and labels:
SMO^D473H = test: GLI-luciferase activity in light2 cells with ectopic SMO^D473H; format: cell-based; conditions: read-out: IC50, GLI-luciferase activity induced by SMO^D473H
Procedure, shortened: (§1)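 NIH-3T3-derived light2 reporter cells (stable GLI-responsive firefly luciferase plus renilla vector) with forced SMO expression, exposed to test compound for 36 h. Dual-luciferase kit read-out; firefly signal normalised to TK-renilla.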

H3132 = test: Cell growth inhibition; format: cell-based; conditions: 72 h
Procedure, shortened: (§2)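 Cells seeded in 96-well plates and incubated overnight. DMSO stocks of test compound were thawed at room temperature, diluted with saline to working concentrations, and added for 72 h. Growth read by CCK-8 assay, giving IC50/GI50.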

KYSE450 = test: Cell growth inhibition; format: cell-based; conditions: Homo sapiens, KYSE-450, 72 h
Procedure, shortened: as §2

CHL normal cell line = test: Cell growth inhibition; format: cell-based; conditions: 72 h
Procedure, shortened: as §2

[1] = test system: HH signaling pathway (GLI-responsive firefly luciferase reporter); test: Dual luciferase reporter assay; format: cell-based; conditions: read-out: IC50 GLI-luc reporter
Colo680N = test: Cell growth inhibition; format: cell-based; conditions: Homo sapiens, COLO-680N, 72 h
Procedure, shortened: as §2

[2] = test system: SMOA1 MB allografts (SMO^W539L); test: SMOA1 MB allograft model; format: in vivo, nude mice; conditions: bid
Procedure, shortened: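 Primary SMOA1 MB allografts from ND2:SMOA1 transgenic mice grafted subcutaneously into nude mice. Dosing started at 100–150 mm3 tumour size: test compound p.o. twice daily, vehicle 0.5% CMC-Na, n ≥ 3 per group. Caliper measurement every 3 days; volume = 0.5 × length × width². Body weight tracked; group means ± SEM.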

BRD4 (BD1) = BRD4 (BD1) (Homo sapiens, UniProt O60885); test: Homogeneous time-resolved fluorescence binding assay, BRD4; conditions: IC50 BRD4 (BD1), mean ± SD from three separate experiments
SMO^WT = test: GLI-luciferase activity in light2 cells with ectopic SMO^WT; format: cell-based; conditions: read-out: IC50, GLI-luciferase activity induced by SMO^WT
Procedure, shortened: as §1

SKM-1 = test: Cell growth inhibition; format: cell-based; conditions: Homo sapiens, SKM-1, 72 h
Procedure, shortened: as §2

N87 = test: Cell growth inhibition; format: cell-based; conditions: 72 h
Procedure, shortened: as §2

CAL27 = test: Cell growth inhibition; format: cell-based; conditions: Homo sapiens, CAL-27, 72 h
Procedure, shortened: as §2

hERG channel = hERG channel (Homo sapiens, UniProt Q12809); test: hERG inhibition; format: cell-based
hERG channel, sequence (Q12809 whole entry): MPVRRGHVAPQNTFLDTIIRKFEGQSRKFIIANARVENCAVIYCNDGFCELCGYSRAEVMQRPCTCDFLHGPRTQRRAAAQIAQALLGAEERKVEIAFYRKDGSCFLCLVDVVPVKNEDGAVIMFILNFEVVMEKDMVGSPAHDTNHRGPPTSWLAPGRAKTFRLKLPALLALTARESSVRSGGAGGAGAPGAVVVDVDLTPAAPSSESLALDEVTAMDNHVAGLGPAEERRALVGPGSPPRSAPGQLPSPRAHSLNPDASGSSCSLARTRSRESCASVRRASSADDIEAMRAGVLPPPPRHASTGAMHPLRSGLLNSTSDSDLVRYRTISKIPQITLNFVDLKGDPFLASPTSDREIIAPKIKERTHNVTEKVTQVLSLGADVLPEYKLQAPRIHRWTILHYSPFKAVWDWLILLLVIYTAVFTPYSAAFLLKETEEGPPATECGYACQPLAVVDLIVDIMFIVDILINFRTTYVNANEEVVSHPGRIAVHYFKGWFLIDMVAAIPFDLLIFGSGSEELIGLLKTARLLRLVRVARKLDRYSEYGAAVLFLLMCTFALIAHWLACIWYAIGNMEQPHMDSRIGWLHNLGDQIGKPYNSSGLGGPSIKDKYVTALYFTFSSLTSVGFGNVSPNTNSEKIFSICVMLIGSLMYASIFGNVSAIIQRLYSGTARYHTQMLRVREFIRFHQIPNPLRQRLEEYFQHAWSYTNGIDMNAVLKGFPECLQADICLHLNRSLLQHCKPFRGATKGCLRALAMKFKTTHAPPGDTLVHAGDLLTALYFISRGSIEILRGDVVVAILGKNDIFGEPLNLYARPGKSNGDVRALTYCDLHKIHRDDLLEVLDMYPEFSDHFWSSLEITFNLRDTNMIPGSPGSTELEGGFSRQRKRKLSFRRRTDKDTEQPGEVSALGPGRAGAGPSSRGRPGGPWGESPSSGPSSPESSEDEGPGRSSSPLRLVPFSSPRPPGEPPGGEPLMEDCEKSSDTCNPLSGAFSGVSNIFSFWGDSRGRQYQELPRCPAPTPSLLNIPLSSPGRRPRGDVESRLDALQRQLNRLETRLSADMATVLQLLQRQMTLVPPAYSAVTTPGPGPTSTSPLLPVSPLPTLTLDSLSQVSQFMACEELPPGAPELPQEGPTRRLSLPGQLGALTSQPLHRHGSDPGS

H1975 = test: Cell growth inhibition; format: cell-based; conditions: Homo sapiens, NCI-H1975, 72 h
Procedure, shortened: as §2

HSC-2 = test: Cell growth inhibition; format: cell-based; conditions: Homo sapiens, HSC-2, 72 h
Procedure, shortened: as §2

endogenous GLI2 = test: Western blot of endogenous GLI2 in light2 cells; format: cell-based; conditions: 25 at 10 and 100 nmol/L, GDC-0449 100 nmol/L
Procedure, shortened: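 Light2 cells treated with test compound, lysed in LDS sample buffer, and run on SDS-PAGE. Immunoblotting used anti-GLI2 (1:1000), with GAPDH (1:5000) as reference.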

DOHH-2 = test: Cell growth inhibition; format: cell-based; conditions: Homo sapiens, DOHH-2, 72 h
Procedure, shortened: as §2

GLI2 = test: GLI-luciferase activity in light2 cells after transfection with GLI2; format: cell-based; conditions: read-out: IC50, GLI-luciferase activity provoked by forced expression of GLI2
Procedure, shortened: (§3)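 Light2 cells (NIH-3T3 stably carrying GLI-responsive firefly luciferase and renilla expression vector) lipofected with FLAG-GLI1 or MYC-GLI2-FL. Test compound added 24 h post-transfection, then 36 h exposure. Dual-luciferase read-out, firefly normalised to TK-renilla.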

GLI1 = test: GLI-luciferase activity in light2 cells after transfection with GLI1; format: cell-based; conditions: read-out: IC50, GLI-luciferase activity provoked by forced expression of GLI1
Procedure, shortened: as §3

SMO^W535L = test: GLI-luciferase activity in light2 cells with ectopic SMO^W535L; format: cell-based; conditions: read-out: IC50, GLI-luciferase activity induced by SMO^W535L
Procedure, shortened: as §1

HT1080 = test: Cell growth inhibition; format: cell-based; conditions: Homo sapiens, HT-1080, 72 h
Procedure, shortened: as §2

TOV-21G = test: Cell growth inhibition; format: cell-based; conditions: Homo sapiens, TOV21G, 72 h
Procedure, shortened: as §2

[3] = Pharmacokinetics in Sprague–Dawley rats; format: in vivo; conditions: rat
GLI2-MYC = test: Western blot of exogenous GLI2-MYC in transfected light2 cells; format: cell-based; conditions: light2 cells transfected with GLI2-MYC
Procedure, shortened: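 Light2 cells lipofected with FLAG-GLI1 or MYC-GLI2-FL; test compound added 24 h after transfection. Lysis in LDS sample buffer, then SDS-PAGE. Immunoblots probed with tag or GLI2 antibodies (1:1000), with GAPDH (1:5000) as reference.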

[4] = Sprague-Dawley, plasma, iv, 1 mg/kg
[5] = Sprague-Dawley, plasma, po, 3 mg/kg

Cn1cc(-c2cc(N3CCCCS3(=O)=O)ccc2Oc2ccc(F)cc2F)c2c(F)c[nH]c2c1=O [Compound 25]
IC50 (SMO^D473H): 1.44 nM
GI50 (H3132): 140 nM
GI50 (KYSE450): 1600 nM
GI50 (CHL normal cell line): > 10000 nM
IC50 [1]: 0.48 ± 0.08 nM
GI50 (Colo680N): 2300 nM
Tolerability ([2]; 5 mg/kg p.o.): well tolerant
tumor growth inhibition (TGI) ([2]; 5 mg/kg p.o., Fig. 6A): 83.3%
Tolerability ([2]; 10 mg/kg p.o.): well tolerant
tumor growth inhibition (TGI) ([2]; 10 mg/kg p.o., Fig. 5A): 88.2%
Body weight change ([2]; 10 mg/kg p.o., Fig. 5B): No obvious body weight loss
tumor growth inhibition (TGI) ([2]; 10 mg/kg p.o., Fig. 6A): 87.6%
IC50 (BRD4 (BD1)): 1.51 ± 0.43 nM
IC50 (SMO^WT): 1.16 nM
GI50 (SKM-1): 19 nM
GI50 (N87): 130 nM
GI50 (CAL27): 110 nM
IC50 (hERG channel): 27300 nM
GI50 (H1975): 34 nM
GI50 (HSC-2): 770 nM
Effect on abundance of endogenous GLI2 proteins (endogenous GLI2): dramatically reduced
GI50 (DOHH-2): 6.6 nM
IC50 (GLI2): 2.2 nM
IC50 (GLI1): 0.97 nM
IC50 (SMO^W535L): 1.13 nM
GI50 (HT1080): 1000 nM
GI50 (TOV-21G): 23 nM
AUC(0-inf) [3, 4]: 614 ng·h/mL
AUC(0-t) [3, 4]: 614 ng·h/mL
MRT inf [3, 4]: 46.2 min
clearance [3, 4]: 27.2 mL/min/kg
half-life [3, 4]: 32.4 min
AUC(0-inf) [3, 5]: 406 ng·h/mL
AUC(0-t) [3, 5]: 406 ng·h/mL
Cmax [3, 5]: 503 ng/mL
MRT inf [3, 5]: 57 min
Tmax [3, 5]: 15 min
half-life [3, 5]: 57.6 min
Vss_obs ([3]; i.v. 1 mg/kg): 1.258 L/kg
Effect on expression of exogenous GLI2-MYC (GLI2-MYC): failed to inhibit

— article PMC7893122 (Acta Pharmaceutica Sinica. B, 2020)
